Reference: ChEMBL document CHEMBL1667803, “Inhibitory effects of ethacrynic acid analogues lacking the α,β-unsaturated carbonyl unit and para-acylated phenols on human cancer cells” (2011)
Active and inactive are the calls of the source. The rule behind the calls is not given here.

Experiments:
Assay type in all cases: functional
LNCaP C4-2B [1] = test: Inhibition of migration of human C4-2B cells at 100 uM after 24 hrs
Summary of the method: (§1)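 Wound-healing migration assay. Confluent monolayers were washed twice with PBS and scratched to leave a gap of about 1500 µm, then imaged. Fresh medium was added with or without compound, at concentrations set from the 24 h MTT assay. The wound was imaged again after 24 h. Migration was quantified against the earlier images as migratory velocity (µm/h).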

Homo sapiens = species on record: Homo sapiens; test: (§2) Inhibition of migration of human Hs578Ts(i)8 cells at 100 uM after 24 hrs; summary of the method: as §1
LNCaP C4-2B [2] = test: […] human C4-2B cells assessed as reduction in cell viability after 24 hrs
Summary of the method: (§3)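 MTT viability assay. Cells seeded at 1.5×10^4 per well in medium with 5% FBS and penicillin/streptomycin, then grown 24 h at 37 °C in 5% CO2. Treated 24 h at 1, 5, 10, 20, 40, 60, 80 and 100 μM. Half the medium was removed before adding MTT, and optical density was read. Three independent experiments were run per concentration. OD80/IC20 (20% inhibition) was read from the graphs.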

[3] = […] human Hs578Ts(i)8 cells assessed as reduction in cell viability after 24 hrs; summary of the method: as §3
[4] = as §2; summary of the method: as §1

| SMILES | inhibition (LNCaP C4-2B [1]) | inhibition (Homo sapiens) | IC20 (LNCaP C4-2B [2]) [µM] | IC20 [3] [µM] | inhibition at 100 µM (LNCaP C4-2B [1]) [%] | inhibition at 100 µM [4] [%] |
| --- | --- | --- | --- | --- | --- | --- |
| C=C(CC)C(=O)c1ccc(OCC(=O)O)c(Cl)c1Cl [ETHACRYNIC ACID] | inactive | inactive | 10 | 80 | – | – |
| CCC(=O)c1ccc(O)cc1 [PAROXYPROPIONE] | – | – | > 100 | > 100 | 25 | 28 |
| CCC(=O)c1ccc(O)cc1C | – | – | > 100 | > 100 | 65 | 86 |
| CCCC(=O)c1ccc(OCC(=O)OCC)c(C)c1C | inactive | inactive | 50 | > 100 | – | – |
| CCC(=O)c1ccc(O)c(C)c1C | inactive | – | > 100 | > 100 | – | 17 |
| CCOC(=O)COc1ccc(C(=O)CC)c(C)c1C | inactive | inactive | > 100 | > 100 | – | – |
| CCC(=O)c1ccc(OCC(=O)O)c(C)c1C | inactive | inactive | > 100 | > 100 | – | – |
| CCOC(=O)COc1ccc(C(=O)CC)c(C)c1 | – | – | > 100 | > 100 | 23 | 19 |
| CCCC(=O)c1ccc(OCC(=O)O)c(C)c1C | inactive | inactive | > 100 | > 100 | – | – |
